Ki, IC50 and Ke data for eight compounds are collected here from ChEMBL document CHEMBL1134588, “[2',6'-Dimethyltyrosine]dynorphin A(1-11)-NH2 analogues lacking an N-terminal amino group: potent and selective kappa opioid antagonists” (J Med Chem, 2001).

Experiment [1] deals with Kappa-type opioid receptor (Cavia porcellus, UniProt P41144). Briefly: Binding affinity was measured on opioid receptor kappa 1.
The species named for another experiment is Mus musculus. Briefly: Inhibitory concentration of compound was measured in mouse vas deferens assay. It is filed as functional. A digest of the protocol:
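Mouse vas deferens bioassay, measuring inhibition of electrically evoked contractions. A [Leu5]enkephalin standard dose-response curve was run on each vas preparation, and the IC50 values were normalized accordingly.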

The next experiment is filed under the species Cavia porcellus. Description: Inhibitory concentration of compound was measured in guinea pig ileum(GPI) assay. The experiment is classed as functional. The method, boiled down: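 Isolated guinea pig ileum, measuring inhibition of electrically evoked contractions. Each preparation received a [Leu5]enkephalin dose-response curve as standard, and the IC50 values were normalized to it.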

The target of experiment [2] is Kappa-type opioid receptor (Cavia porcellus) (UniProt P41144). Description: Antagonist activity was evaluated in the guinea pig ileum assay against U50,488- selective agonist of opioid receptor kappa 1. It is filed as functional, tissue-based. A digest of the protocol: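 Ke taken from agonist IC50 ratio in presence versus absence of antagonist; [Leu5]enkephalin dose-response on each ileum used to normalize IC50s. Three to six determinations, mean ± SEM.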

Experiment [3] has the same target. Briefly: Antagonist activity was evaluated in the guinea pig ileum assay against Dyn A(1-13)-selective agonist of opioid receptor kappa 1. It is filed as functional, tissue-based.
Experiment [4] addresses Mu-type opioid receptor (Cavia porcellus) (UniProt P97266). Description: Antagonist activity was evaluated in the guinea pig ileum assay against TAPP-selective agonist of Mu receptor. The experiment is classed as functional, tissue-based. The method, boiled down:
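Mu antagonism in guinea pig ileum (electrically evoked contractions) versus agonist TAPP, fixed antagonist concentrations 100 nM to 5 µM. Ke computed from shift in agonist IC50 (with/without antagonist), IC50s normalized against per-tissue [Leu5]enkephalin standard. Mean of three to six runs ± SEM.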

The target of experiment [5] is Delta-type opioid receptor (Mus musculus) (UniProt P32300). Description: Antagonist activity was evaluated in the mouse vas deferens assay against DPDPE which is selective agonist of Delta receptor. It is filed as functional, tissue-based. The method, boiled down:
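Mouse vas deferens, electrically evoked contractions; delta antagonism against DPDPE at fixed antagonist 30 nM to 10 µM. Ke obtained from agonist IC50 ratio with versus without antagonist; each vas preparation standardized with [Leu5]enkephalin dose-response. Means of three to six determinations ± SEM.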

Kappa-type opioid receptor, sequence (P41144 whole entry): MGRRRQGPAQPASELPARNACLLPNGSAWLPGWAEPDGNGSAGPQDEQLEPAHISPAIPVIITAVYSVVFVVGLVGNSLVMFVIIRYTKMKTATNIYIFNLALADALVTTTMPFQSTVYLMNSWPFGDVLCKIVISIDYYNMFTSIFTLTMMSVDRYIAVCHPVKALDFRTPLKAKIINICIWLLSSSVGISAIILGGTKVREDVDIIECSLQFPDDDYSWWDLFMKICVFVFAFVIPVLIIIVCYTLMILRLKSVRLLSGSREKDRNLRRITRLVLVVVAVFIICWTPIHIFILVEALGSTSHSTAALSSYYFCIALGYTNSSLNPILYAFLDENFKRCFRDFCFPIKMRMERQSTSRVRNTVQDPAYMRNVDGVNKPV
Kappa-type opioid receptor (Cavia porcellus), sequence (P41144 whole entry): as above
Mu-type opioid receptor (Cavia porcellus), sequence (P97266 whole entry): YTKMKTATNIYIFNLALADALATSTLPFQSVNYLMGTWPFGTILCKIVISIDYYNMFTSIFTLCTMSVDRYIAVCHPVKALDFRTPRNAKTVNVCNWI
Delta-type opioid receptor (Mus musculus), sequence (P32300 whole entry): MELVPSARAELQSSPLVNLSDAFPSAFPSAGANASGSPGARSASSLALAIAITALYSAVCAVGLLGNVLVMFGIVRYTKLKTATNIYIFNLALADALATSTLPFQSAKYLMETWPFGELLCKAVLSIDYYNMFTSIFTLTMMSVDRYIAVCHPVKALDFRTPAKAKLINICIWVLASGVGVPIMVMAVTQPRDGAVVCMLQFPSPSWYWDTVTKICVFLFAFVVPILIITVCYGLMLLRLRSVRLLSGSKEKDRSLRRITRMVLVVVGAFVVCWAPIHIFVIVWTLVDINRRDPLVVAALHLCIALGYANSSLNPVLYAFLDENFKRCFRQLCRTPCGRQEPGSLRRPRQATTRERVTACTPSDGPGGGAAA

In the case of `CC[C@H](C)[C@H](NC(=O)[C@H](CCCN=C(N)N)NC(=O)[C@H](CCCN=C(N)N)NC(=O)[C@H](CC(C)C)NC(=O)[C@H](Cc1ccccc1)NC(=O)[C@@H](C)NC(=O)CNC(=O)CCc1c(C)cc(O)cc1C)C(=O)N[C@@H](CCCN=C(N)N)C(=O)N1CCC[C@H]1C(=O)N[C@@H](CCCCN)C(N)=O`, affinity in experiment [1] was put at a Ki of 3.84 nM. For the compound `CC[C@H](C)[C@H](NC(=O)[C@H](CCCN=C(N)N)NC(=O)[C@H](CCCN=C(N)N)NC(=O)[C@H](CC(C)C)NC(=O)[C@H](Cc1ccccc1)NC(=O)[C@@H](C)NC(=O)CNC(=O)[C@@H](C)Cc1c(C)cc(O)cc1C)C(=O)N[C@@H](CCCN=C(N)N)C(=O)N1CCC[C@H]1C(=O)N[C@@H](CCCCN)C(N)=O`, affinity in experiment [1] was put at a Ki of 2.47 nM. With `CC[C@H](C)[C@H](NC(=O)[C@H](CCCNC(=N)N)NC(=O)[C@H](CCCNC(=N)N)NC(=O)[C@H](CC(C)C)NC(=O)[C@H](Cc1ccccc1)NC(=O)CNC(=O)CNC(=O)CCc1ccc(O)cc1)C(=O)N[C@@H](CCCNC(=N)N)C(=O)N1CCC[C@H]1C(=O)N[C@@H](CCCCN)C(N)=O`, the midpoint of inhibition in the experiment listed under Mus musculus, the IC50, lay at 722 nM. Also, in experiment [1], the affinity, expressed as Ki, was 30.7 nM. Turning to `Oc1ccc2c3c1O[C@H]1c4[nH]c5c(c4C[C@@]4(O)[C@@H](C2)N(CC2CC2)CC[C@]314)C[C@@]1(O)[C@H]2Cc3ccc(O)c4c3[C@@]1(CCN2CC1CC1)[C@H]5O4` [NORBINALTORPHIMINE], the Ki in experiment [1] stood at 0.81 nM. On to `CC[C@H](C)[C@H](NC(=O)[C@H](CCCN=C(N)N)NC(=O)[C@H](CCCN=C(N)N)NC(=O)[C@H](CC(C)C)NC(=O)[C@H](Cc1ccccc1)NC(=O)CNC(=O)CNC(=O)[C@@H](N)Cc1c(C)cc(O)cc1C)C(=O)N[C@@H](CCCN=C(N)N)C(=O)N1CCC[C@H]1C(=O)N[C@@H](CCCCN)C(N)=O`, for which the IC50 was found to be 0.377 nM in the experiment listed under Mus musculus and 0.502 nM in the experiment listed under Cavia porcellus. Turning to `CC[C@H](C)[C@H](NC(=O)[C@H](CCCNC(=N)N)NC(=O)[C@H](CCCNC(=N)N)NC(=O)[C@H](CC(C)C)NC(=O)[C@H](Cc1ccccc1)NC(=O)CNC(=O)CNC(=O)CCc1c(C)cc(O)cc1C)C(=O)N[C@@H](CCCNC(=N)N)C(=O)N1CCC[C@H]1C(=O)N[C@@H](CCCCN)C(N)=O`, the affinity in experiment [1] corresponds to a Ki of 3.49 nM. For the compound `CC[C@H](C)[C@H](NC(=O)[C@H](CCCNC(=N)N)NC(=O)[C@H](CCCNC(=N)N)NC(=O)[C@H](CC(C)C)NC(=O)[C@H](Cc1ccccc1)NC(=O)CNC(=O)CNC(=O)[C@@H](C)Cc1c(C)cc(O)cc1C)C(=O)N[C@@H](CCCNC(=N)N)C(=O)N1CCC[C@H]1C(=O)N[C@@H](CCCCN)C(N)=O`, the Ke in experiment [2] amounted to 3.92 nM; in experiment [3] it was 0.632 nM; in experiment [4], 925 nM; in experiment [5] it was 3.22 µM. Turning to `CC[C@H](C)[C@H](NC(=O)[C@H](CCCN=C(N)N)NC(=O)[C@H](CCCN=C(N)N)NC(=O)[C@H](CC(C)C)NC(=O)[C@H](Cc1ccccc1)NC(=O)CNC(=O)CNC(=O)[C@@H](N)Cc1ccc(O)cc1)C(=O)N[C@@H](CCCN=C(N)N)C(=O)N1CCC[C@H]1C(=O)N[C@@H](CCCCN)C(N)=O`, the IC50 in the experiment listed under Mus musculus stood at 12.9 nM; in the experiment filed under Cavia porcellus it was 0.456 nM.
